According to ChEMBL document CHEMBL3286113, “New potent antibacterial oxazolidinone (MRX-I) with an improved class safety profile” (J Med Chem, 2014):
Values after ≈ are worked out from the molar mass of the structure shown.

Experiments:
[1] = Tmax in fasted human at 600 mg, po administered as single dose; type: ADME, organism-based; conditions: in vivo
Procedure, shortened: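 Randomized single-dose, three-period Latin-square crossover in 12 healthy volunteers (six per gender), fasting. Single oral doses of 300, 600 and 900 mg were separated by a 1-week washout. PK parameters were derived by noncompartmental analysis.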

[2] = Cmax in fasted human at 900 mg, po administered as single dose; type: ADME, organism-based; parameters: dose 900 mg, route oral; conditions: in vivo
Procedure, shortened: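 Healthy volunteers (12; six of each sex) in a three-period Latin-square crossover. Each received single oral doses of 300, 600 and 900 mg under fasting conditions, with a 1-week washout between doses. Parameters from a noncompartmental model.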

[3] = AUC (0 to infinity) in fasted human at 900 mg, po administered as single dose; type: ADME, organism-based; parameters: dose 900 mg, route oral, time infinity; conditions: plasma
Procedure, shortened: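 Single-dose, three-period Latin-square crossover in 12 healthy volunteers (6 of each gender). Each received single oral 300, 600 and 900 mg doses under fasting conditions, with a 1-week washout between doses. PK parameters, including AUC0−inf, came from a noncompartmental model.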

Homo sapiens [4] = assay: Toxicity in human at 600 to 800 mg, po administered as single dose with meal on day 1 and day 15 followed by bid with meal on day 2 to day 14 measured during compound treatment; type: organism-based; conditions: in vivo
[5] = Tmax in human at 600 mg, po administered as single dose with meal measured on day 15; type: ADME, organism-based; conditions: in vivo
Procedure, shortened: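 Randomized, double-blind, placebo-controlled multiple-dose study in 32 healthy subjects, half male and half female. Dosing was 600 or 800 mg orally with a meal, 28 doses over 15 days. A single dose was given on days 1 and 15 for full PK, with Q12h (BID) dosing on days 2−14.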

[6] = Cmax in human at 800 mg, po administered as single dose with meal measured on day 1; type: ADME, organism-based; parameters: dose 800 mg, route oral; conditions: in vivo
Procedure, shortened: (§1)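 Randomized, double-blind, placebo-controlled multiple-dose study in 32 healthy subjects, half male and half female. Each dose was taken with a meal, at 600 or 800 mg, 28 doses over 15 days. A single dose on days 1 and 15 gave full PK; BID (Q12h) dosing ran on days 2–14.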

Homo sapiens [7] = assay: Toxicity in human assessed as change in platelet count at 600 to 800 mg, po administered as single dose with meal on day 1 and day 15 followed by bid with meal on day 2 to day 14 measured during compound treatment; type: organism-based; conditions: in vivo
Homo sapiens [8] = assay: Toxicity in human assessed as change in neutrophil count at 600 to 800 mg, po administered as single dose with meal on day 1 and day 15 followed by bid with meal on day 2 to day 14 measured during compound treatment; type: organism-based; conditions: in vivo
Rattus norvegicus [9] = organism: Rattus norvegicus; assay: Drug uptake in rat measured over 7 days; type: ADME, organism-based; conditions: in vivo, 168 h
Homo sapiens [10] = assay: Drug uptake in human at 600 to 800 mg, po administered as single dose with meal measured on day 1 and day 15; type: ADME, organism-based; conditions: in vivo; procedure, shortened: as §1
Rattus norvegicus [11] = assay: Toxicity in female rat assessed as effect on RBC count at 200 to 300 mg/kg/day, po bid administered for 4 weeks (reference value: 7.28 x 10^12/L); type: organism-based; parameters: route oral; conditions: in vivo, 672 h
Rattus norvegicus [12] = assay: Toxicity in female rat assessed as effect on hemoglobin level at 200 to 300 mg/kg/day, po bid administered for 4 weeks (reference value: 141.8 g/L); type: organism-based; parameters: route oral; conditions: in vivo, 672 h
Rattus norvegicus [13] = assay: Toxicity in female rat assessed as effect on reticulocyte count at 200 to 300 mg/kg/day, po bid administered for 4 weeks (reference value: 1.48%); type: organism-based; parameters: route oral; conditions: in vivo, 672 h
[14] = AUC (0 to 24 hrs) in female rat at 100 mg/kg/day, po bid administered for 4 weeks; type: ADME, organism-based; parameters: time < 24 hr, dose 100 mg/kg/day, route oral; conditions: plasma
Procedure, shortened: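 Repeat-dose toxicity study in rats (10/gender/group) dosed orally twice daily for 4 weeks, then a 4-week recovery period; the top dose was raised from 200 to 300 mg/kg/day on day 15. Blood was taken on days 1, 14 and 28 for toxicokinetics, and AUC0−24 was reported for females.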

MAO-A = MAO-A (Homo sapiens, UniProt P21397); assay: Ratio of compound IC50 to linezolid IC50 for human recombinant MAO-A by luciferin-based luminescence assay; type: ADME; conditions: read-out: Ratio IC50
Chain of MAO-A (P21397 whole entry): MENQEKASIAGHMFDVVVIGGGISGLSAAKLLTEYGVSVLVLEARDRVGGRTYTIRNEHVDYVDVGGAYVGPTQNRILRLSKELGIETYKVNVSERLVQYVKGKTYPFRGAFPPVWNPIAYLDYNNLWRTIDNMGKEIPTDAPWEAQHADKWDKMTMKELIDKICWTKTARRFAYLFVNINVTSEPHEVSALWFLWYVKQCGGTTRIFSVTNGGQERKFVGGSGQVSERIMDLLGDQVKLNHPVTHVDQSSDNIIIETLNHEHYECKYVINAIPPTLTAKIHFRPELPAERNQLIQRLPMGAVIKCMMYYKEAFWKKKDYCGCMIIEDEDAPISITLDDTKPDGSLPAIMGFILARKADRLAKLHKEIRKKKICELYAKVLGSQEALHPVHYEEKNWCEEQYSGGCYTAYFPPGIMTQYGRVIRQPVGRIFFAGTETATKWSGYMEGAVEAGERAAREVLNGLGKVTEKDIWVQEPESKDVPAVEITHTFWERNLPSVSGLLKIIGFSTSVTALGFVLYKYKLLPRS

[15] = Myelosuppression activity against human CD34-positive blood stem/progenitor cells assessed as growth inhibition after 9 to 10 days by CellTiter-Glo luminescent assay
Staphylococcus = assay: Antibacterial activity against beta-lactamase-negative Staphylococcus; type: functional
Enterococcus faecalis [16] = assay: Bacteriostatic activity against vancomycin-sensitive Enterococcus faecalis; type: functional
Streptococcus pneumoniae = assay: Bactericidal activity against penicillin-sensitive Streptococcus pneumoniae; type: functional
Streptococcus pyogenes = assay: Antibacterial activity against Streptococcus pyogenes; type: functional
[17] = system: Streptococcus constellatus; assay: Antibacterial activity against Streptococcus constellatus; type: functional
Staphylococcus aureus [18] = assay: Potency index, ratio of linezolid MIC90 to compound MIC90 for methicillin-resistant Staphylococcus aureus; type: functional
Staphylococcus aureus [19] = assay: Antibacterial activity against linezolid-resistant Staphylococcus aureus isolate 4184; type: functional
Staphylococcus aureus [20] = assay: Antibacterial activity against Staphylococcus aureus measured after 2 serial passages; type: functional
Staphylococcus aureus [21] = assay: Antibacterial activity against Staphylococcus aureus measured after 7 serial passages; type: functional
Staphylococcus aureus [22] = assay: Antibacterial activity against Staphylococcus aureus measured after 10 serial passages; type: functional
Staphylococcus aureus [23] = assay: Antibacterial activity against methicillin-sensitive Staphylococcus aureus isolate 15; type: functional
Enterococcus faecalis [24] = assay: Antibacterial activity against vancomycin-sensitive/high-level gentamycin-resistant Enterococcus faecalis isolate HH22; type: functional; conditions: EnGen0297
Staphylococcus aureus [25] = assay: Antibacterial activity against methicillin-resistant Staphylococcus aureus isolate 0605 in po dosed mouse systemic infection model; type: functional; conditions: isolate 0605, po
Enterococcus faecalis [26] = assay: Antibacterial activity against vancomycin-sensitive/high-level gentamycin-resistant Enterococcus faecalis isolate HH22 in po dosed mouse systemic infection model; type: functional; conditions: EnGen0297, po
Staphylococcus aureus [27] = assay: Antibacterial activity against methicillin-sensitive Staphylococcus aureus ATCC 29213 in mouse thigh infection model assessed as reduction of log10 CFU per thigh at 40 mg/kg, po; type: functional
Procedure, shortened: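 Mouse thigh infection with S. aureus ATCC29213 (MSSA), 10 animals per dosing group. Oral doses were 5, 10, 20, 40 and 80 mg/kg. The read-out was log CFU per thigh after treatment, and the reduction (ΔLogCFU/thigh) was reported.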

Staphylococcus aureus [28] = assay: Antibacterial activity against methicillin-resistant Staphylococcus aureus isolate 0605 in mouse thigh infection model assessed as reduction of log10 CFU per thigh at 20 mg/kg, po; type: functional
Staphylococcus aureus [29] = assay: Antibacterial activity against methicillin-resistant Staphylococcus aureus isolate 0605 in mouse thigh infection model assessed as reduction of log10 CFU per thigh at 40 mg/kg, po; type: functional
Staphylococcus aureus [30] = assay: Antibacterial activity against methicillin-resistant Staphylococcus aureus isolate 0605 in po dosed mouse thigh infection model; type: functional, organism-based; conditions: Thigh muscle
[31] = Tmax in po dosed dog; type: ADME, organism-based, Canis lupus familiaris; conditions: in vivo
Mus musculus = assay: Dose normalized Cmax in po dosed mouse; type: ADME, organism-based; conditions: in vivo
[32] = Half life in po dosed dog; type: ADME, organism-based, Canis lupus familiaris; conditions: in vivo
L5178Y = assay: Mutagenicity in mouse tk +/- L5178Y cells assessed as increase in gene mutation frequency at 62.5 to 1000 ug/mL in absence of S9 fraction

O=C1C=CN(c2c(F)cc(N3C[C@H](CNc4ccon4)OC3=O)c(F)c2F)CC1 [CONTEZOLID]
Tmax [1]: 2 h | Cmax [2]: 15.2 µg/mL | AUC(0-inf) [3]: 59.2 µg·h/mL | Activity (Homo sapiens [4]): Non-toxic | Tmax [5]: 0.6 h | Cmax [6]: 27.8 µg/mL | Activity (Homo sapiens [7]): Non-toxic | Activity (Homo sapiens [8]): Non-toxic | Drug uptake (Rattus norvegicus [9]): Not Active | Drug uptake (Homo sapiens [10]): Not Active | Activity (Rattus norvegicus [11]): 5.77 ×10¹² /L | Activity (Rattus norvegicus [12]): 117.6 g/L | Activity (Rattus norvegicus [13]): 1.26% | AUC at 24 h [14]: 319 µg·h/mL | selectivity ratio (MAO-A): 3 | IC50 [15]: 15.7 mg/L (≈ 38.4 µM) | MIC50 (Staphylococcus): 0.5 mg/L (≈ 1.22 µM) | MIC90 (Staphylococcus): 0.5 mg/L (≈ 1.22 µM) | MIC50 (Enterococcus faecalis [16]): 1 mg/L (≈ 2.45 µM) | MIC90 (Enterococcus faecalis [16]): 1 mg/L (≈ 2.45 µM) | MIC50 (Streptococcus pneumoniae): 0.5 mg/L (≈ 1.22 µM) | MIC90 (Streptococcus pneumoniae): 0.5 mg/L (≈ 1.22 µM) | MIC50 (Streptococcus pyogenes): 0.5 mg/L (≈ 1.22 µM) | MIC90 (Streptococcus pyogenes): 1 mg/L (≈ 2.45 µM) | MIC50 [17]: 0.5 mg/L (≈ 1.22 µM) | MIC90 [17]: 1 mg/L (≈ 2.45 µM) | Ratio (Staphylococcus aureus [18]): 2 | MIC (Staphylococcus aureus [19]): > 16 mg/L | MIC (Staphylococcus aureus [20]): 2 mg/L (≈ 4.9 µM) | MIC (Staphylococcus aureus [21]): 2 mg/L (≈ 4.9 µM) | MIC (Staphylococcus aureus [22]): 4 mg/L (≈ 9.8 µM) | MIC (Staphylococcus aureus [23]): 2 mg/L (≈ 4.9 µM) | MIC (Enterococcus faecalis [24]): 2 mg/L (≈ 4.9 µM) | ED50 (Staphylococcus aureus [25]): 12 mg/kg | ED50 (Enterococcus faecalis [26]): 7.4 mg/kg | deltalog10CFU (Staphylococcus aureus [27]): 3.42 | deltalog10CFU (Staphylococcus aureus [28]): 3.6 | deltalog10CFU (Staphylococcus aureus [29]): 4.13 | Activity (Staphylococcus aureus [30]): Dose-dependent effect | Tmax [31]: 0.5 h | Cmax/dose (Mus musculus): 524 ng/mL/(mg/kg) | half-life [32]: 3 h | Activity (L5178Y): Non-toxic
